Converted amounts (≈) assume the structure as drawn.
Key:
Type in all cases: functional
[1] = test system: Mycobacterium tuberculosis; experiment: Antimycobacterial activity against Mycobacterium tuberculosis H37Rv 331/88 after 14 days by micromethod; conditions: H37Rv 331/88, 336 h
Method in brief: (§1)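 Micromethod in Sula semisynthetic medium, with compounds added as DMSO solutions at 1000, 500, 250, 125, 62, 32, 16, 8, 4, 2, 1, 0.5, 0.25. Inoculum dilutions: H37Rv 10^-3; M. avium 330/88 10^-5; M. kansasii 235/80 10^-4; M. kansasii 6509/96 10^-5. Incubated at 37 °C, read at 14 and 21 days, and at 7 days for M. kansasii. MIC was the lowest concentration inhibiting growth.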

[2] = test system: Mycobacterium tuberculosis; experiment: Antimycobacterial activity against Mycobacterium tuberculosis H37Rv 331/88 after 21 days by micromethod; conditions: H37Rv 331/88, 504 h; method in brief: as §1
[3] = test system: Mycobacterium avium; experiment: Antimycobacterial activity against multidrug-resistant Mycobacterium avium 330/88 after 14 days by micromethod; conditions: 330/88, 336 h; method in brief: as §1
[4] = test system: Mycobacterium avium; experiment: Antimycobacterial activity against multidrug-resistant Mycobacterium avium 330/88 after 21 days by micromethod; conditions: 330/88, 504 h; method in brief: as §1
[5] = test system: Mycobacterium kansasii; experiment: Antimycobacterial activity against Mycobacterium kansasii 235/80 after 7 days by micromethod; conditions: 235/80, 168 h; method in brief: as §1
[6] = test system: Mycobacterium kansasii; experiment: Antimycobacterial activity against Mycobacterium kansasii 235/80 after 14 days by micromethod; conditions: 235/80, 336 h; method in brief: as §1
[7] = test system: Mycobacterium kansasii; experiment: Antimycobacterial activity against Mycobacterium kansasii 235/80 after 21 days by micromethod; conditions: 235/80, 504 h; method in brief: as §1
[8] = test system: Mycobacterium kansasii; experiment: Antimycobacterial activity against Mycobacterium kansasii 6509/96 after 7 days by micromethod; conditions: 6509/96, 168 h; method in brief: as §1
[9] = test system: Mycobacterium kansasii; experiment: Antimycobacterial activity against Mycobacterium kansasii 6509/96 after 14 days by micromethod; conditions: 6509/96, 336 h; method in brief: as §1
[10] = test system: Mycobacterium kansasii; experiment: Antimycobacterial activity against Mycobacterium kansasii 6509/96 after 21 days by micromethod; conditions: 6509/96, 504 h; method in brief: as §1

`NNC(=O)c1ccncc1` [ISONIAZID] gave an MIC [1] of 0.5 µM (≈ 0.0686 µg/mL), an MIC [2] of 0.5 µM (≈ 0.0686 µg/mL) and an MIC [3] of over 250 µM. It also gave an MIC [4] of over 250 µM, an MIC [5] of over 250 µM and an MIC [6] of over 250 µM. The MIC [7] was over 250 µM, the MIC [8] was 2 µM (≈ 0.274 µg/mL) and the MIC [9] was 4 µM (≈ 0.549 µg/mL). The MIC [10] was 4 µM (≈ 0.549 µg/mL).

Compound `Nc1ccc(C(=O)O)c(O)c1` [AMINOSALICYLIC ACID] has an MIC [1] of 62.5 µM (≈ 9.57 µg/mL), an MIC [2] of 62.5 µM (≈ 9.57 µg/mL) and an MIC [3] of 32 µM (≈ 4.9 µg/mL). For the same compound, the MIC [4] was 125 µM (≈ 19.1 µg/mL), the MIC [5] was 125 µM (≈ 19.1 µg/mL) and the MIC [6] was 1000 µM (≈ 153 µg/mL). The MIC [7] was over 1000 µM, the MIC [8] was 32 µM (≈ 4.9 µg/mL) and the MIC [9] was 125 µM (≈ 19.1 µg/mL). It also gave an MIC [10] of 500 µM (≈ 76.6 µg/mL).

From ChEMBL document CHEMBL1629494, “New amino acid esters of salicylanilides active against MDR-TB and other microbes” (Eur J Med Chem, 2010)
